Tests used:
[1] = Clearance in Sprague-Dawley rat at 0.25 mg/kg, iv bolus injection administered as cassette dose; format: ADME, organism-based; settings: in vivo
In short: (§1)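 Male Sprague–Dawley rats, 5-in-1 cassette, 0.25 mg/kg IV of each test article in DMSO:PEG400:EtOH:Saline (5:48:10:37). Plasma sampled at 0.0833, 0.25, 0.5, 1, 3, 4, 8 and 24 h, plus Day 2 at 0.25 h post dose.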

[2] = Drug concentration in Sprague-Dawley rat brain at 0.25 mg/kg measured up to 48.25 hrs; format: ADME, organism-based; settings: read-out: Ct
In short: (§2)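 Brain sampled on Day 2 at 0.25 h, with matching plasma, after a 0.25 mg/kg IV cassette dose (5-in-1) in male Sprague–Dawley rats. Vehicle was DMSO:PEG400:EtOH:Saline (5:48:10:37). Kp is total brain/plasma concentration ratio.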

[3] = Plasma protein binding in mouse assessed as unbound fraction; format: ADME, cell-free; settings: read-out: PPB
In short: (§3)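 Equilibrium dialysis in human and mouse plasma; results expressed as […] fraction unbound.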

[4] = Microsomal stability in mouse liver microsomes assessed as intrinsic clearance; format: ADME, Microsome; settings: read-out: CLH
In short: (§4)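 Intrinsic clearance measured in human and mouse liver microsomes. Hepatic clearance predicted from it with the well-stirred organ CL model, binding terms excluded.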

[5] = AUC in Sprague-Dawley rat at 0.25 mg/kg, iv bolus injection administered as cassette dose; format: ADME, organism-based; design: dose 0.25 mg/kg, route iv; settings: in vivo; in short: as §1
[6] = biological target: T1, Mas-related G-protein coupled receptor member X1 (Homo sapiens, UniProt Q96LB2); assay: Positive allosteric modulator activity at human MRGPRX1 expressed in HEK293 cells assessed as maximal efficacy at 5 uM in presence of BAM8-22 by Fluo4-dye based FLIPR assay relative to control; format: cell-based; settings: filed as positive allosteric modulator
[7] = Volume of distribution at steady state in Sprague-Dawley rat at 0.25 mg/kg, iv bolus injection administered as cassette dose; format: ADME, organism-based; settings: in vivo, read-out: Vdss; in short: as §1
[8] = Drug concentration in Sprague-Dawley rat plasma at 0.25 mg/kg measured up to 48.25 hrs; format: ADME, organism-based; in short: as §2
[9] = Ratio of drug concentration in brain to plasma in Sprague-Dawley rat at 0.25 mg/kg measured after 15 mins; format: ADME, organism-based; settings: brain and plasma; in short: as §2
[10] = Half life in Sprague-Dawley rat at 0.25 mg/kg, iv bolus injection administered as cassette dose; format: ADME, organism-based; settings: in vivo; in short: as §1
[11] = Plasma protein binding in human assessed as unbound fraction; format: ADME, cell-free; settings: read-out: PPB; in short: as §3
[12] = biological target: T1, Mas-related G-protein coupled receptor member X1; assay: Positive allosteric modulator activity at human MRGPRX1 expressed in HEK293 cells in presence of BAM8-22 by Fluo4-dye based FLIPR assay; format: cell-based
In short: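 HEK293 cells expressing MrgX1. Compounds tested in the presence of 10 nM BAM8-22. Emax normalized to control compound ML382; mean ± SEM of n = 2 experiments.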

[13] = Microsomal stability in human liver microsomes assessed as intrinsic clearance; format: ADME, Microsome; settings: read-out: CLH; in short: as §4
Histamine H1 receptor = Histamine H1 receptor (Homo sapiens, UniProt P35367); assay: Binding affinity to H1 receptor (unknown origin)
[14] = AUC in mouse at 2 mg/kg, ip administered as discrete dose; format: ADME, organism-based; design: dose 2 mg/kg, route ip; settings: in vivo
In short: (§5)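 Discrete (single-compound) mouse PK, dosed IP at 2 mg/kg in 10% DMSO/10% cremophor EL/30% PEG400/50% water. Plasma and brain concentrations measured; brain:plasma ratio reported.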

[15] = Cmax in mouse at 2 mg/kg, ip administered as discrete dose; format: ADME, organism-based; design: dose 2 mg/kg, route ip; settings: in vivo; in short: as §5
[16] = Half life in mouse at 2 mg/kg, ip administered as discrete dose; format: ADME, organism-based; settings: in vivo; in short: as §5
[17] = Tmax in mouse at 2 mg/kg, ip administered as discrete dose; format: ADME, organism-based; settings: in vivo; in short: as §5
D(1B) dopamine receptor = D(1B) dopamine receptor (Homo sapiens, UniProt P21918); assay: Binding affinity to D5 receptor (unknown origin)
[18] = Ratio of drug concentration in brain to plasma in mouse at 2 mg/kg, ip administered as discrete dose; format: ADME, organism-based; settings: brain and plasma, read-out: BPR; in short: as §5
Translocator protein = Translocator protein (Homo sapiens, UniProt P30536); assay: Binding affinity to peripheral benzodiazepine receptor (unknown origin)
Sequence of Translocator protein (P30536 whole entry): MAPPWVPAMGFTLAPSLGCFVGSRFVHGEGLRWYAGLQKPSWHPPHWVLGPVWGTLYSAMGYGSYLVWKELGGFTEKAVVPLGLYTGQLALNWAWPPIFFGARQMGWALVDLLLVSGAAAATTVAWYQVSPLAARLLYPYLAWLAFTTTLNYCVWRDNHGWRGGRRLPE

T1 sequence (Q96LB2 whole entry): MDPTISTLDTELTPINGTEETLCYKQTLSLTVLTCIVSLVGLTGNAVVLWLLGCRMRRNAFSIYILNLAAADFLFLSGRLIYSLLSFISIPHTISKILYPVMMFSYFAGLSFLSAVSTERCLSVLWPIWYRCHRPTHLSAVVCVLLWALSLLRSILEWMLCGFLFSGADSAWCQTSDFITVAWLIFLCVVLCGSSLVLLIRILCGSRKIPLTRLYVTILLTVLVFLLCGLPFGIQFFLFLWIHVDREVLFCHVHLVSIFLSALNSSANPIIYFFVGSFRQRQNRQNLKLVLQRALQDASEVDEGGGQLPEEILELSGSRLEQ
Sequence of Histamine H1 receptor (P35367 whole entry): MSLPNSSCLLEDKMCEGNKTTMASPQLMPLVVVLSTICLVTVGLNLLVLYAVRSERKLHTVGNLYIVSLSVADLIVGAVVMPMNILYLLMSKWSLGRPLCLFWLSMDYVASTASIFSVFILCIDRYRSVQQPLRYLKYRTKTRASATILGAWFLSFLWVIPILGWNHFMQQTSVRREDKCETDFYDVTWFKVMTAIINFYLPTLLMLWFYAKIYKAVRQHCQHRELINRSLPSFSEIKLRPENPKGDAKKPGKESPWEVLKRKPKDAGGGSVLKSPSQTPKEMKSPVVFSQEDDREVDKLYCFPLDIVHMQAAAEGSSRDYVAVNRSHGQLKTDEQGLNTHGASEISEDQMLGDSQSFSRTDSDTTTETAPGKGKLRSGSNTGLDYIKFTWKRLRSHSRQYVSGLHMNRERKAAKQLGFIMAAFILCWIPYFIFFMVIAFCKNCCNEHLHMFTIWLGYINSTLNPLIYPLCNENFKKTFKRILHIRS
Sequence of D(1B) dopamine receptor (P21918 whole entry): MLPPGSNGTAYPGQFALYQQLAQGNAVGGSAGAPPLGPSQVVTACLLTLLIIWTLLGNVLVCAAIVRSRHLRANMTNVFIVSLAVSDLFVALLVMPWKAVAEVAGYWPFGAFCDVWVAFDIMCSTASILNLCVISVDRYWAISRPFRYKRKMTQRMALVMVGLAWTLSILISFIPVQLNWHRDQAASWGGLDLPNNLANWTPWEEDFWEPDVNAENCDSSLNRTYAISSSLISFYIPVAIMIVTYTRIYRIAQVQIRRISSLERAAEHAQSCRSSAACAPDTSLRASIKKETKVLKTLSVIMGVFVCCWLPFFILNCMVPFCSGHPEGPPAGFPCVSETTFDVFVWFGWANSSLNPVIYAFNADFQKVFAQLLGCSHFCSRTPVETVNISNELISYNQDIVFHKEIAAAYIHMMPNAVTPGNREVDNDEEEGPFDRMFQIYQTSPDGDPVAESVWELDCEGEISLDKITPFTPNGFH

Row | Compound | clearance [1] [mL/min/kg] | concentration at 48.25 h [2] [ng/g] | fraction unbound [3] | CLint scaled [4] [mL/min/kg] | AUC [5] [ng·h/mL] | Emax [6] [%] | Vd [7] [L/kg] | concentration at 48.25 h [8] [ng/mL] | Kp at 0.25 h [9] | half-life [10] [min] | fraction unbound [11] | EC50 [12] [nM] | CLint scaled [13] [mL/min/kg] | Ki (Histamine H1 receptor) [nM] | other results
1 | CCOc1ccc(F)cc1NC(=O)c1cc(C)ccc1NS(=O)(=O)C1CC1 | 63.1 | 35.1 | 0.012 | 1100 | 66.2 | 106 | 1.2 | 61.5 | 0.57 | 25.2 | 0.003 | 69 | 114 | 1090 | –
2 | CCOc1ccc(F)cc1NC(=O)c1ccccc1NS(=O)(=O)C1CC1 | 36.7 | 23.6 | 0.022 | 1660 | 119 | 82.2 | 0.52 | 79.6 | 0.29 | 28.8 | 0.004 | 14 | 79.1 | > 4000 | AUC [14]: 69 ng·h/mL; Cmax [15]: 259 ng/mL; half-life [16]: 10.8 min; Tmax [17]: 10.2 min; Ki (D(1B) dopamine receptor): > 4000 nM; Kp [18]: 0.32; Ki (Translocator protein): 271 nM
